Screening data deposited in PubChem by several laboratories.
ABHD5 PLIN5 PPI = blocks binding of human ABHD5 to perilipin-5. Split G. princeps luciferase complementation, luminescence, 4 h. Q00G26+Q8WTS1. AID 602281. inhibition, % at 4 µM. hit rate 0.78% among 360,000;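 active means inhibition above the mean inhibition across every tested compound plus 3 SD, cut at about 22% in these data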
B2AR ag = agonists of human beta-2 adrenergic receptor inducing internalization. Am2.2-beta2AR cells, FAP receptor internalization, flow cytometry. hit rate 0.43% among 340,000. response, % (test concentration not listed). AID 504454;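 active means response above a set limit, near 3 SD of response in nonfluorescent compounds, cut at about 42% in these data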
MBD2 inh = blocks human MBD2 binding to methylated DNA | Q9UBB5 | TR-FRET, MBD2 binding to methylated oligonucleotide | hit rate 0.31% among 370,000 | inhibition, % at 4.4 µM | AID 686964; in the data active means inhibition above about 13%
Target sequence (Q9UBB5 whole entry, looked up): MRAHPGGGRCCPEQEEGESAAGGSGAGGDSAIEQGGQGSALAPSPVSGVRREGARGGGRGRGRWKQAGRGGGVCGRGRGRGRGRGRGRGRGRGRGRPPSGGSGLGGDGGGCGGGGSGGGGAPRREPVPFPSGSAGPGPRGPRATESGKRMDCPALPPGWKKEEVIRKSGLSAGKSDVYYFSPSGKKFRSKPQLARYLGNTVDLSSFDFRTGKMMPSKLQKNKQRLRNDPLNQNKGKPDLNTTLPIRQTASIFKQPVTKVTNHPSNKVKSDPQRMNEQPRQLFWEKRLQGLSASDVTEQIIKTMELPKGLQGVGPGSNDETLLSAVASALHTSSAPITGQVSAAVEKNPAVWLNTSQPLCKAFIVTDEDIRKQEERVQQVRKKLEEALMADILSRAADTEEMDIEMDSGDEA
Arr AP2 block = inhibitors of human beta-arrestin and AP2 interaction; hit rate 0.31% among 340,000; FITC-arrestin peptide / GST-AP2 beads, flow cytometry; AP2 beta2 appendage carries R879A mutation; inhibition, % at 10 µM;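 active means inhibition above a set limit, near 3 SD of compounds lacking own fluorescence, cut at about 54% in these data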
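test system = AP2 appendage R879A on GSH beads | buffer or medium = PBS plus Tween 20 (0.05%) and BSA (0.1%) | incubation = 12 min plus 1 h, RT | detection = bead flow cytometry, FITC channel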
Rin1 Abl inh = human Rin1-Abl interaction inhibition; P00519+Q13671; inhibition, % at 7.35 µM; hit rate 0.4% among 360,000; TR-FRET Rin1/Abl binding, biochemical; in the data active means inhibition above about 5%, passing the limit was not always enough
UHRF1 MBD2 ctr = human UHRF1 methylated DNA binding inhibitors; Q96T88; UHRF1 binding to methylated oligo, TR-FRET; inhibition, % at 4.4 µM; hit rate 0.75% among 370,000; AID 687016; in the data active means inhibition above about 21%;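 further: UHRF1 SRA domain binding a hemimethylated CpG hairpin DNA probe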
ABHD5-PLIN5 conf = ABHD5-PLIN5 interaction inhibition, confirmed. shares compounds with ABHD5 PLIN5 PPI. biochemical ABHD5-PLIN5 interaction, luminescence. inhibition, % at 4 µM. hit rate 67% among 2,200. AID 651612; in the data active means inhibition above about 23%
HNF4 counter = active in HNF4 split-luciferase counter-screen for ABHD5-PLIN5 inhibitors; shares compounds with ABHD5 PLIN5 PPI; HNF4 dimerization, luminescence, biochemical; inhibition, % at 4 µM; hit rate 77% among 2,200;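 active means mean inhibition across replicate wells exceeding the computed hit threshold, cut at about 13% in these data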;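 further: light from luciferase halves that rejoin when HNF4 fusion proteins dimerize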
Numbers stand for hits; n = inactive; x = not tested or not shown. Shown are actives, neighbours in structure and some others; about 2.5% of the full set was active somewhere.

SMILES	ABHD5 PLIN5 PPI	B2AR ag	MBD2 inh	Arr AP2 block	Rin1 Abl inh	UHRF1 MBD2 ctr	ABHD5-PLIN5 conf	HNF4 counter
COC(=O)CSc1[nH]c2ccc(F)cc2c1[N+](=O)[O-]	25	n	n	n	n	n	44	83
O=C(NCc1ccc2c(c1)OCO2)c1nc(S(=O)(=O)Cc2ccccc2F)ncc1Cl	76.3	n	n	n	n	n	84.2	106.0
Cc1c(C(=O)c2no[n+]([O-])c2C(=O)c2cnn(C)c2C)cnn1C	28.9	n	n	n	n	n	57.5	74.2
O=C(OCCCCSc1nnc(-c2cccc3ccccc23)o1)c1ccc(F)cc1	x	x	n	x	x	n	x	x
O=C(Nc1c(-c2ccc(C(F)(F)F)cc2)nc2ncccn12)C1CC1	x	x	n	x	x	n	x	x
c1ccc(Cn2c(SC3CCCCC3)nnc2-c2cccnc2)cc1	x	x	n	x	x	n	x	x
CCc1ccc2[nH]c(=O)c(CN(Cc3ccccc3OC)Cc3nnnn3Cc3ccco3)cc2c1	32	n	n	n	n	n	n	n
O=S1(=O)CC2c3ccccc3CN2CN1Cc1ccccc1 (stereo not drawn)	x	x	n	x	x	n	x	x
COc1ccc(CN2[C@@H](CC(C)=O)c3ccc(/C=C/C(C)=O)cc3S2(=O)=O)cc1	34.7	n	n	n	n	n	70.4	62.3
Cc1sc2nc3c4ccccc4c(NCc4ccco4)nn3c(=O)c2c1C	32	n	n	n	n	n	46	63
CC(C)(C)NC(=O)C(c1ccc(-c2ccccc2)cc1)n1c(=O)c(-c2ccco2)nc2ccccc21 (stereo not drawn)	73	x	n	x	x	n	94	28
OC1CC2CCC(C1)N2CCCN1c2ccccc2Sc2ccc(Cl)cc21 (stereo not drawn)	27	n	n	n	n	n	n	16
COc1cc(C(C2C(=O)CC(C)(C)CC2=O)C2C(=O)CC(C)(C)CC2=O)ccc1OC(C)=O	25.5	n	n	n	n	n	36.6	33.3
Cc1cc(C(=O)Nc2ccc(N3CCOCC3)cc2)c2ccccc2n1	n	n	n	n	n	n	x	x
CC1(C)CC(=O)C2=C(C1)Nc1ccccc1NC2c1cccs1 (stereo not drawn)	n	n	n	n	n	n	x	x
CCOC(=O)C(C)c1ccc2cc(OC)ccc2c1 (stereo not drawn)	n	n	n	n	n	n	x	x
Oc1cc(NCCN2CCOCC2)cc2cccnc12	51	n	n	n	n	n	n	n
Cc1ccc(NC(=O)c2cc(-c3ccc(C)o3)nc3ccccc23)cc1	35	n	n	n	n	n	38	40
COc1ccc(C)cc1S(=O)(=O)N(C)CC(=O)N1CCCC1	n	n	n	n	n	n	x	x
Cn1c(=O)c(Nc2ccc(O)cc2)c2c3c(cccc31)C(=O)c1ccccc1-2	24.9	n	n	n	n	n	22.0	19.9
CC1CCN(C(=O)c2ccc(S(=O)(=O)NCc3ccco3)cc2)CC1	24.0	n	n	n	n	n	n	n
COc1ccc(S(=O)(=O)N(C(C)=O)c2ccc3oc(=O)sc3c2)cc1	29	n	n	n	n	n	n	16
COc1ccc(Cl)cc1/C=C1/C(=O)ON=C1C	n	n	n	n	n	n	x	x
Cc1[nH]c2ccccc2c(=O)c1C(=O)/C=C/c1ccccc1	32	n	n	n	n	n	63	56
C/C(Cn1cnc([N+](=O)[O-])n1)=N\NC(=O)c1ccccc1O	n	n	n	n	n	n	x	x
SMILES	ABHD5 PLIN5 PPI	B2AR ag	MBD2 inh	Arr AP2 block	Rin1 Abl inh	UHRF1 MBD2 ctr	ABHD5-PLIN5 conf	HNF4 counter
CCC1C/C(=C\c2cccnc2)C(=O)/C(=C/c2cccnc2)C1 (stereo not drawn)	91	n	n	n	n	n	102	100
COc1cc(Cl)c(CNC[C@H]2O[C@@H](n3cnc4c(N)ncnc43)[C@H](O)[C@@H]2O)c(Cl)c1O	n	n	n	n	n	n	x	x
O=S1(=O)c2c(NCc3ccco3)cccc2Oc2ccccc2CN1Cc1cn(Cc2cccc(F)c2)nn1	x	x	n	x	x	n	x	x
Cc1ccc(CS(=O)(=O)c2ncc(Cl)c(C(=O)Nc3ccc(OC(F)F)cc3)n2)cc1	57.2	n	n	n	n	n	89.7	89.5
Cc1c[nH]c2cccc(-c3ccc(Cl)cc3Cl)c12	x	x	n	x	x	n	x	x
CCc1nnc(NC(=O)c2nc(S(=O)(=O)Cc3ccccc3)ncc2Cl)s1	34	n	n	n	n	n	69	48
O=C(O)c1cccc(Nc2cc(Cl)c3nonc3c2[N+](=O)[O-])c1	29.1	n	n	n	n	n	57.9	95.4
O[C@@H]1[C@@H](O)[C@H](n2c3ccc(Cl)cc3c3ccc4c5cc(Cl)ccc5[nH]c4c32)OC[C@H]1O	x	x	n	x	x	n	x	x
O=C(/C=C/c1ccccc1Cl)c1ccccc(=O)c1O	33.4	n	n	n	n	n	59.2	43.5
Cc1nnc(NC(=O)c2nc(S(=O)(=O)Cc3ccccc3C)ncc2Cl)s1	31	n	n	n	n	n	72	48
Cc1ccc(-n2c(COc3ccccc3)nnc2SCC(=O)Nc2ccccc2-c2ccccc2)cc1	x	x	n	x	x	n	x	x
CC1=NOC(=O)/C1=C\c1ccc(-c2cc(Cl)ccc2Cl)o1	39	80	n	n	n	n	85	86
Cc1ccc2[nH]c(=O)c(CN(Cc3ccco3)S(=O)(=O)c3c(C)ccc4nsnc34)cc2c1	25	n	n	n	n	n	33	43
CC(=O)Oc1ccc(C(=O)O)c(OC(C)=O)c1	n	n	n	n	n	n	x	x
O=C(NCCc1ccccc1)OCc1cn(Cc2cccc(C(F)(F)F)c2)nn1	x	x	n	x	x	n	x	x
O=C1/C(=C/c2cccnc2)CC/C1=C\c1cccnc1	42	n	n	n	n	40	72	50
Cn1c(=O)[nH]c(=O)c2c1nc(SCC(O)CO)n2Cc1ccccc1Cl (stereo not drawn)	39	n	n	n	n	n	n	n
O=[N+]([O-])c1ccc(N/N=C/c2cn(-c3ccccc3)nc2-c2ccccc2)cc1	n	n	n	n	n	n	x	x
O=C1Cc2ccccc2C(=O)N1c1cccc(Cl)c1	n	n	n	n	n	n	x	x
CC(=O)c1c[nH]c(C(=O)NCC2CCCO2)c1 (stereo not drawn)	n	n	n	n	n	n	x	x
CCc1ccc(-n2c(=O)c3c(C)c(C(=O)N(C)C)sc3n(CC(=O)NCC3CCCO3)c2=O)cc1 (stereo not drawn)	n	n	n	n	n	n	x	x
CC1=NOC(=O)/C1=C\c1ccc(-c2ccc(Br)cc2)o1	38	83	n	n	n	n	93	106
CCOC(=O)c1cc2c(nc1NC(=S)Nc1ccccc1)CC(C)(C)OC2	n	n	n	n	n	n	x	x
